{
  "source": "ChEMBL document CHEMBL4732268",
  "about": "“Discovery of a Potent and Selective Covalent p300/CBP Inhibitor” (ACS Med Chem Lett, 2021)",
  "key": {"[1]": {"assay": "Inhibition of human p300/CBP in human PC-3 cells assessed as decrease in H3K27 acetylation measured after 3 hrs by Fluorescence based plate reader assay", "assay_type": "cell-based", "conditions": "PC-3, 3 h", "summary_of_the_method": "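PC-3 cells were treated with compound for 3 h, and the reduction in H3K27 acetylation was measured.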"}, "[2]": {"assay": "Inhibition of human p300-BHC domain (residues 1036-1822)/CBP-BHC domain (residues 1072-1859) expressed in Bac-to-Bac Baculovirus expression system assessed as inhibition of lysine residues acetylation in Histone H4 synthetic substrate preincubated for 30 mins followed by addition of substrate and acetyl coenzyme A and measured after 1 hr by TR-FRET assay"}, "[3]": {"system": "LNCaP-Clone-FGC", "assay": "Antiproliferative activity against AR-positive human LNCaP-Clone-FGC cells assessed as inhibition of cell proliferation measured after 5 days by luminiscent plate reader method", "assay_type": "functional, cell-based", "conditions": "120 h", "summary_of_the_method": "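LNCaP-FGC cells (androgen receptor-positive) were treated with compound for 5 days, then proliferation was read in a cell-growth assay. EC50 was derived from N = 2.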"}, "[4]": {"assay": "Inhibition of human p300/CBP in human PC-3 cells assessed as decrease in H3K27 acetylation incubated for 24 hrs followed by compound washout and measured after 1 hr by Fluorescence based plate reader assay", "assay_type": "cell-based", "summary_of_the_method": "(§1)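 Washout assay. PC-3 cells were incubated with compound for 24 h, washed, and given fresh compound-free medium. Incubation then continued, and H3K27 acetylation was measured at set times from 1 to 48 h after washout. Inhibition is reported as EC50.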"}, "[5]": {"assay": "Inhibition of human p300/CBP in human PC-3 cells assessed as decrease in H3K27 acetylation incubated for 24 hrs followed by compound washout and measured after 48 hr by Fluorescence based plate reader assay", "assay_type": "cell-based", "summary_of_the_method": "as §1"}, "[6]": {"assay": "Inhibition of human p300/CBP in human PC-3 cells assessed as decrease in H3K27 acetylation incubated for 24 hrs followed by compound washout and measured after 2 hr by Fluorescence based plate reader assay", "assay_type": "cell-based", "summary_of_the_method": "as §1"}, "[7]": {"assay": "Inhibition of human p300/CBP in human PC-3 cells assessed as decrease in H3K27 acetylation measured after 24 hrs by Fluorescence based plate reader assay", "assay_type": "cell-based", "conditions": "PC-3, 24 h"}, "[8]": {"assay": "Inhibition of human p300/CBP in human PC-3 cells assessed as decrease in H3K27 acetylation incubated for 24 hrs followed by compound washout and measured after 24 hr by Fluorescence based plate reader assay", "assay_type": "cell-based", "conditions": "PC-3, 24 h", "summary_of_the_method": "as §1"}, "[9]": {"assay": "Inhibition of human p300/CBP in human PC-3 cells assessed as decrease in H3K27 acetylation incubated for 24 hrs followed by compound washout and measured after 4 hr by Fluorescence based plate reader assay", "assay_type": "cell-based", "summary_of_the_method": "as §1"}, "[10]": {"assay": "Inhibition of human p300/CBP in human PC-3 cells assessed as decrease in H3K27 acetylation incubated for 24 hrs followed by compound washout and measured after 8 hr by Fluorescence based plate reader assay", "assay_type": "cell-based", "summary_of_the_method": "as §1"}, "[11]": {"assay": "Inhibition of human p300/CBP in human PC-3 cells assessed as decrease in H3K27 acetylation measured after 48 hrs by Fluorescence based plate reader assay", "assay_type": "cell-based", "conditions": "PC-3, 48 h"}, "[12]": {"species_on_record": "Homo sapiens", "assay": "Ratio of EC50 for human p300/CBP in human PC-3 cells incubated for 24 hrs and measured 8 hr post washout to EC50 for human p300/CBP in human PC-3 cells measured after 24 hrs", "assay_type": "cell-based"}, "[13]": {"system": "DU-145", "assay": "Antiproliferative activity against human DU-145 cells assessed as inhibition of cell proliferation measured after 5 days by luminiscent plate reader method", "assay_type": "functional, cell-based", "conditions": "DU-145, 120 h", "summary_of_the_method": "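DU-145 cells (androgen receptor-negative) were treated with compound for 5 days, then proliferation was read in a cell-growth assay. EC50 was derived from the dose response.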"}, "[14]": {"species_on_record": "Homo sapiens", "assay": "Ratio of EC50 for human p300/CBP in human PC-3 cells incubated for 24 hrs and measured 1 hr post washout to EC50 for human p300/CBP in human PC-3 cells measured after 24 hrs", "assay_type": "cell-based"}, "[15]": {"species_on_record": "Homo sapiens", "assay": "Ratio of EC50 for human p300/CBP in human PC-3 cells incubated for 24 hrs and measured 2 hr post washout to EC50 for human p300/CBP in human PC-3 cells measured after 24 hrs", "assay_type": "cell-based"}, "[16]": {"species_on_record": "Homo sapiens", "assay": "Ratio of EC50 for human p300/CBP in human PC-3 cells incubated for 24 hrs and measured 4 hr post washout to EC50 for human p300/CBP in human PC-3 cells measured after 24 hrs", "assay_type": "cell-based"}, "[17]": {"species_on_record": "Homo sapiens", "assay": "Ratio of EC50 for human p300/CBP in human PC-3 cells incubated for 24 hrs and measured 24 hr post washout to EC50 for human p300/CBP in human PC-3 cells measured after 24 hrs", "assay_type": "cell-based"}, "[18]": {"species_on_record": "Homo sapiens", "assay": "Ratio of EC50 for human p300/CBP in human PC-3 cells measured after 48 hr to EC50 for human p300/CBP in human PC-3 cells measured after 24 hrs", "assay_type": "cell-based"}, "[19]": {"species_on_record": "Homo sapiens", "assay": "Ratio of EC50 for human p300/CBP in human PC-3 cells incubated for 24 hrs and measured 48 hr post washout to EC50 for human p300/CBP in human PC-3 cells measured after 24 hrs", "assay_type": "cell-based"}},
  "data": [
    {"compound": "C=CC(=O)NCC(C)(C)CNC(=O)Nc1ccc2c(c1)CC[C@@]21OC(=O)N(CC(=O)N(Cc2ccc(F)cc2)[C@@H](C)C(F)(F)F)C1=O", "values": [
      {"measurement": "EC50", "setting": "[1]", "result": 0.048, "unit": "µM"},
      {"measurement": "IC50", "setting": "[2]", "result": 0.185, "unit": "µM"},
      {"measurement": "EC50", "setting": "[3]", "result": 0.177, "unit": "µM"}
    ]},
    {"compound": "C=CC(=O)N1CCCN(C(=O)Nc2ccc3c(c2)CC[C@@]32OC(=O)N(CC(=O)N(Cc3ccc(F)cc3)[C@@H](C)C(F)(F)F)C2=O)C1", "values": [
      {"measurement": "IC50", "setting": "[2]", "result": 2, "unit": "µM"}
    ]},
    {"compound": "C=CS(=O)(=O)c1ccc(NC(=O)Nc2ccc3c(c2)CC[C@@]32OC(=O)N(CC(=O)N(Cc3ccc(F)cc3)[C@@H](C)C(F)(F)F)C2=O)cc1", "values": [
      {"measurement": "IC50", "setting": "[2]", "result": 4.27, "unit": "µM"}
    ]},
    {"compound": "C=CC(=O)Nc1ccc(NC(=O)Nc2ccc3c(c2)CC[C@@]32OC(=O)N(CC(=O)N(Cc3ccc(F)cc3)[C@@H](C)C(F)(F)F)C2=O)cc1", "values": [
      {"measurement": "IC50", "setting": "[2]", "result": 22.1, "unit": "µM"}
    ]},
    {"compound": "C=CS(=O)(=O)Nc1ccc(NC(=O)Nc2ccc3c(c2)CC[C@@]32OC(=O)N(CC(=O)N(Cc3ccc(F)cc3)[C@@H](C)C(F)(F)F)C2=O)cc1", "values": [
      {"measurement": "IC50", "setting": "[2]", "result": 3.02, "unit": "µM"}
    ]},
    {"compound": "CNC(=O)Nc1ccc2c(c1)CC[C@@]21OC(=O)N(CC(=O)N(Cc2ccc(F)cc2)[C@@H](C)C(F)(F)F)C1=O", "note": "[A-485]", "values": [
      {"measurement": "EC50", "setting": "[1]", "result": 0.103, "unit": "µM"},
      {"measurement": "EC50", "setting": "[4]", "result": "> 10", "unit": "µM"},
      {"measurement": "EC50", "setting": "[5]", "result": "> 10", "unit": "µM"},
      {"measurement": "EC50", "setting": "[6]", "result": "> 10", "unit": "µM"},
      {"measurement": "EC50", "setting": "[7]", "result": 0.227, "unit": "µM"},
      {"measurement": "EC50", "setting": "[8]", "result": "> 10", "unit": "µM"},
      {"measurement": "EC50", "setting": "[3]", "result": 0.35, "unit": "µM"},
      {"measurement": "EC50", "setting": "[9]", "result": "> 10", "unit": "µM"},
      {"measurement": "EC50", "setting": "[10]", "result": "> 10", "unit": "µM"},
      {"measurement": "EC50", "setting": "[11]", "result": 0.253, "unit": "µM"}
    ]},
    {"compound": "C=CS(=O)(=O)Nc1cccc(NC(=O)Nc2ccc3c(c2)CC[C@@]32OC(=O)N(CC(=O)N(Cc3ccc(F)cc3)[C@@H](C)C(F)(F)F)C2=O)c1", "values": [
      {"measurement": "EC50", "setting": "[1]", "result": 1.23, "unit": "µM"},
      {"measurement": "IC50", "setting": "[2]", "result": 0.604, "unit": "µM"}
    ]},
    {"compound": "C=CC(=O)Nc1cccc(NC(=O)Nc2ccc3c(c2)CC[C@@]32OC(=O)N(CC(=O)N(Cc3ccc(F)cc3)[C@@H](C)C(F)(F)F)C2=O)c1", "values": [
      {"measurement": "EC50", "setting": "[1]", "result": 0.037, "unit": "µM"},
      {"measurement": "Ratio", "setting": "[12]", "result": 11.3},
      {"measurement": "EC50", "setting": "[4]", "result": 0.015, "unit": "µM"},
      {"measurement": "EC50", "setting": "[13]", "result": 1.37, "unit": "µM"},
      {"measurement": "EC50", "setting": "[5]", "result": 0.656, "unit": "µM"},
      {"measurement": "EC50", "setting": "[6]", "result": 0.017, "unit": "µM"},
      {"measurement": "EC50", "setting": "[7]", "result": 0.011, "unit": "µM"},
      {"measurement": "EC50", "setting": "[8]", "result": 0.544, "unit": "µM"},
      {"measurement": "IC50", "setting": "[2]", "result": 0.166, "unit": "µM"},
      {"measurement": "Ratio", "setting": "[14]", "result": 1.3},
      {"measurement": "EC50", "setting": "[3]", "result": 0.087, "unit": "µM"},
      {"measurement": "Ratio", "setting": "[15]", "result": 1.5},
      {"measurement": "Ratio", "setting": "[16]", "result": 2.1},
      {"measurement": "EC50", "setting": "[9]", "result": 0.024, "unit": "µM"},
      {"measurement": "Ratio", "setting": "[17]", "result": 47.8},
      {"measurement": "EC50", "setting": "[10]", "result": 0.129, "unit": "µM"},
      {"measurement": "Ratio", "setting": "[18]", "result": 1.8},
      {"measurement": "EC50", "setting": "[11]", "result": 0.021, "unit": "µM"},
      {"measurement": "Ratio", "setting": "[19]", "result": 57.7}
    ]}
  ]
}
